Key:
[1] = Safety evaluation: blood biochemical indices; format: in vivo, ICR mice; details: normal mice, n = 3
Outline: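 ICR mice (20–22 g) were randomly divided into six groups and given the treatments used previously. Blood biochemical indices were then assessed.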

[2] = In vivo toxicity: body weight and H&E staining of major organs; set-up: species or system nude mice
Outline: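 BALB/c nude mice bearing subcutaneous axillary A549 xenografts (5 × 10^6 cells) were randomised at mean 80 mm3 into six groups (n = 10). Test formulations were given intravenously every two days for five doses, at 2 mg/kg and 0.8 mg/kg of the two loaded agents. One free-agent control was given by oral gavage at 20 mg/kg over 6 days. Body weight was measured every two days. At the end of treatment, one mouse per group was sacrificed, and heart, liver, spleen, lung and kidney were fixed in 4% paraformaldehyde, sectioned and stained with H&E.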

COc1cccc2c1C(=O)c1c(O)c3c(c(O)c1C2=O)C[C@@](O)(C(=O)CO)C[C@@H]3O[C@H]1C[C@H](N)[C@H](O)[C@H](C)O1 [Free DOX, doxorubicin]
level of serum creatine kinase [1]: significantly elevated | body weight ([2]; A549 tumour-bearing nude mice during treatment): substantial weight loss | cardiac tissue histology (H&E) ([2]; nude mice bearing subcutaneous A549 tumour): noticeable cardiac tissue degeneration

Reference: article PMC7480498 (Journal of Extracellular Vesicles, 2020)
